An excerpt weighted towards active compounds, which were near 3.8% of everything screened.
rCAG RNA binder: r(CAG) repeat RNA binding | TO-PRO-1 dye displacement fluorescence | inhibition, % at 3 µM | AID 651821 | 370,000 tested, 1.3% active;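 active = inhibition above the plate cutoff, the mean of all test compounds on that plate plus 3 SD, cut at about 35% in these data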;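 note: higher means more dye released from RNA so lower well fluorescence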
T cell HTS: T cell immune modulation candidate. 2C CD8+ T cell-vesicle binding, flow cytometry; active compounds read low. AID 2052. 330,000 tested, 0.068% active. response (vesicle binding), % at 7 µM;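 active = response, share of CD8 T cells binding vesicles, and their 90th percentile fluorescence all below set limits, cut at about 80% in these data, passing the limit was not always enough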;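 note: values below 100% mean blocked vesicle binding to the CD8+ T cells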
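Material: 2C TCR transgenic mouse naive CD8+ T cells, MACS-purified. Also added: QL9-charged Drosophila Ld/ICAM-1/B7-1 vesicles. Timing: binding 1.5 h at 37 °C. Measured by: high-throughput flow cytometry with anti-B7-1 and anti-CD8 staining. Read-out: percent CD8+ FL2 mean versus row control. Controls: Unloaded micro-vesicles (low), QL9 vesicles with 0.7% DMSO (high).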
MPTP block: permeability transition pore inhibition | isolated mouse mitochondria, Ca2+ swelling absorbance, 30 min | inhibition, % at 10 µM | 360,000 tested, 1.4% active;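 active = inhibition of 50% or more, scaled per plate between neutral and stimulator controls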
Granule exo inh: blocks lytic granule exocytosis. TALL-104 LAMP-1 surface exposure, flow cytometry; cells stimulated with thapsigargin and PMA. inhibition, % at 10 µM. 360,000 tested, 0.66% active. AID 651702;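 active = inhibition above about 55%, limit read from the data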
Beta2AR agonist: human beta-2 adrenergic receptor agonism by FAP | P07550 | Am2.2-beta2AR cells, FAP receptor internalization, flow cytometry | response, % (test concentration not listed) | 340,000 tested, 0.43% active | AID 504454;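 active = response above a set limit, near 3 SD of response in nonfluorescent compounds, cut at about 42% in these data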
Target sequence (P07550 whole entry, looked up): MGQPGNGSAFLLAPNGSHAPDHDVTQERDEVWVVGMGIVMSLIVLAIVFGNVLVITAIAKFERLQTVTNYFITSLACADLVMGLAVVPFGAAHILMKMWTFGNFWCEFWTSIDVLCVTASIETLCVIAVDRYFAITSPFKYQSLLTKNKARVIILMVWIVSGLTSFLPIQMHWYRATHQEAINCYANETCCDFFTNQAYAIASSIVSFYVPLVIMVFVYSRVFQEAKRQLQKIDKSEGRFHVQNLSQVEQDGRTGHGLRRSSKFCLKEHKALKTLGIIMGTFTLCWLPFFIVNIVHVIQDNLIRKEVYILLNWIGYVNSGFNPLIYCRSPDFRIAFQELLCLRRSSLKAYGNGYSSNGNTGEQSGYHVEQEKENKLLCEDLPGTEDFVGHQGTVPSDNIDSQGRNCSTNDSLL
V-ATPase pH: regulators of yeast V-ATPase proton transport. S. cerevisiae, pHLuorin cytosolic pH fluorescence. response, % at 10 µM. 350,000 tested, 0.37% active; in the data active = response mostly above about 7.3%, no sharp cut-off; inactive = mostly below about 5.4%; note: actives read high
Rh123 counter: mitochondrial membrane potential, counter-screen. 5,000 tested, 78% active. inhibition, % at 10 µM. isolated mitochondria, Rhodamine 123 fluorescence. shares compounds with MPTP block; in the data active = inhibition above about 22%
rCAG binder conf: r(CAG) RNA repeat binding, confirmation; shares compounds with rCAG RNA binder; TO-PRO-1 dye displacement fluorescence; inhibition, % at 3 µM; 4,300 tested, 70% active; AID 652065;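 active = inhibition above a per-plate cutoff, the mean inhibition of sample wells plus 3 SD, cut at about 35% in these data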;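 note: loss of TO-PRO-1 fluorescence as compound displaces dye from 1x1 AA loop RNA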
dCAG dye counter: disrupts DNA CAG TO-PRO-1 complex, flagging rCAG hits; shares compounds with rCAG RNA binder; d(CAG) DNA oligo TO-PRO-1 dye displacement, fluorescence; inhibition, % at 3 µM; 4,300 tested, 94% active; AID 652068;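 active = inhibition above its plate's cutoff, the mean test-well inhibition plus 3 SD, cut at about 4.8% in these data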;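 note: hits displace the dye from DNA and so lower well fluorescence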
DNA CAG DR: DNA CAG dye complex inhibition, dose response counter-screen; shares compounds with rCAG RNA binder; DNA CAG/GTC duplex TO-PRO-1 dye displacement fluorescence; IC50, µM; 250 tested, 20% active; AID 686960; in the data active = IC50 below about 10 µM
A number is an active result; n = inactive; x = no result given.

SMILES | rCAG RNA binder | T cell HTS | MPTP block | Granule exo inh | Beta2AR agonist | V-ATPase pH | Rh123 counter | rCAG binder conf | dCAG dye counter | others
N#C/C(=N\Nc1cccc(Cl)c1)C(=O)c1ccccc1 | 72.5 | n | 95.6 | n | n | n | 80.5 | 43.5 | 11.0
Cc1ccc(-n2c(O)c(/C=N/Nc3ccc(S(=O)(=O)N4CCOCC4)cc3[N+](=O)[O-])c3ccccc3c2=O)c(C)c1 | 66 | n | 110 | n | n | n | 40 | 88 | 71
CC(C)(C)c1nc(NC(=O)Nc2ccccc2)sc1Br | 36.2 | n | 94.0 | n | n | n | 80.4 | n | 15.7
Cc1ccc(S(=O)(=O)N2CCCCC2)cc1NC(=O)CSc1ncnc2ccccc12 | n | n | n | n | n | n | x | x | x
Oc1ccc(Cl)cc1Sc1cc(Cl)ccc1O | 38 | x | 70 | n | n | n | 68 | 43 | 12
CCN(CC)C(=O)CSc1nnc(-c2ccc(C(C)(C)C)cc2)n1Cc1ccco1 | n | x | x | x | x | x | x | x | x
CCOc1cccc(-c2nn3c(-c4cccc(C)c4)nnc3s2)c1 | n | x | x | x | x | x | x | x | x
CCOC(=O)[C@@]12CCCC=C1N(CCc1ccc(Cl)cc1)C(=O)[C@H]2CC(=O)NCc1cccc2ccccc12 | n | x | x | x | x | x | x | x | x
Cc1ccc(-c2csc(NC(=O)CSc3nnc4c(n3)[nH]c3ccccc34)n2)cc1 | 35.1 | n | 87.5 | n | n | n | 55.5 | n | 18.0
CC(=O)OCCCN1CCC2(CCCCC2)C1=O | n | x | x | x | x | x | x | x | x
COc1ccc(Nc2nc3ccccc3nc2NS(=O)(=O)c2cccs2)cc1 | 42.4 | n | 61.0 | n | n | n | 63.7 | 74.0 | 35.9
COC(=O)C1=C(C)N(Cc2ccccc2C(F)(F)F)C(=NCc2ccc(OC)cc2)NC1c1ccccc1C(F)(F)F (configuration not stated) | n | x | x | x | x | x | x | x | x
O=C(NCc1ccco1)c1ccccc1NS(=O)(=O)c1ccc(Br)s1 | 44 | n | 71 | n | n | n | 81 | 48 | 16
Cn1c(=O)c(C#N)c(-c2ccc(F)cc2)c2cc(C(=O)c3cc(Cl)cc(Cl)c3O)cnc21 | 75 | n | 95 | n | n | n | 60 | 83 | 41
Cc1ccc(C)c(-c2cc(C(=O)NNC(=S)NCC(C)C)c3ccccc3n2)c1 | 45 | n | 87 | n | n | n | 80 | 67 | 24 | DNA CAG DR=n
CC(C)CSC1=NSC2=NC(=O)/C(=C\c3ccccc3)C(=N)N12 | 76 | n | 73 | n | n | n | 91 | 39 | 9.9
Brc1ccc(N/N=C(/N=Nc2nn[nH]n2)c2ccccc2)cc1 | 95 | n | 85 | n | n | n | 30 | 92 | 67
Cc1cccc(C)c1-n1cccc1/C=C1/C(=N)N2C(=NC1=O)SN=C2S(C)(=O)=O | 88 | n | 67 | n | n | n | 75 | 85 | 59
COc1ccc(NC(=O)CSc2nnc(-c3cccs3)o2)cc1Cl | n | x | x | x | x | x | x | x | x
Cc1ncc(CO)c(/C=N/NC(=O)c2ccc(O)cc2)c1O | n | n | n | n | n | n | x | x | x
CCOC(=O)[C@]12CCCCC/C=C\1N(CCc1ccc(Cl)cc1)C(=O)[C@H]2CC(=O)NCc1cccs1 | n | x | x | x | x | x | x | x | x
COc1cccc(CN(C)C(=O)[C@H]2O[C@@H](n3cnc4c(=O)[nH]c(N)nc43)[C@H](O)[C@@H]2O)c1 | n | x | x | x | x | x | x | x | x
O=C(Cn1c(-c2cncs2)nc2ccccc21)NC1CCCCC1 | n | x | x | x | x | x | x | x | x
Cc1ccc(/C=C2/SC(=S)N(c3ccc(S(=O)(=O)Nc4nccs4)cc3)C2=O)cc1 | 41.9 | n | 95.7 | n | n | n | 74.6 | 82.0 | 48.6
Cc1ccc(NC(=O)c2ccccc2NS(=O)(=O)c2ccc(Cl)s2)cc1S(=O)(=O)N1CCOCC1 | 86.6 | n | 98.9 | n | n | n | 77.2 | 90.1 | 68.9
SMILES | rCAG RNA binder | T cell HTS | MPTP block | Granule exo inh | Beta2AR agonist | V-ATPase pH | Rh123 counter | rCAG binder conf | dCAG dye counter | others
O=C1/C(=C\c2ccccn2)SC(=S)N1c1ccc(S(=O)(=O)Nc2nccs2)cc1 | 64.8 | n | 70.5 | n | n | n | 47.9 | 82.6 | 52.0
O=C(COC(=O)c1cc(S(=O)(=O)N2CCCC2)ccc1O)Nc1ccc(SC(F)F)cc1 | 45 | n | 92 | n | n | n | 96 | 40 | 11
Cc1[nH]n(-c2ncc(-c3ccccc3)s2)c(=O)c1C(c1ccc(Cl)cc1)C(C#N)C#N (configuration not stated) | 45.6 | n | 103.2 | n | n | n | 24.7 | 80.6 | 48.5
CN(C)S(=O)(=O)c1cccc(NC(=S)NNC(=O)c2cc3ccccc3cc2O)c1 | 87.1 | n | 51.7 | n | n | n | 48.0 | 86.0 | 56.5
CN(C)c1ccc(/C=C/c2cccc[n+]2[O-])cc1 | n | n | n | n | n | n | x | x | x
O=C(NNC(=S)NC1CCCCC1)c1sc2ccccc2c1Cl | 83.3 | n | 88.4 | n | n | n | 78.7 | 81.6 | 53.9
COC(=O)CC#C[C@H](C)[C@@H](NS(=O)(=O)c1ccc(C)cc1)C1CCCCC1 | n | x | x | x | x | x | x | x | x
CC(C)CSC1=NSC2=NC(=O)/C(=C\c3coc4ccccc4c3=O)C(=N)N12 | 61 | n | 89 | n | n | n | 61 | 59 | 55
CCOc1ccc(CCNC(=O)c2cc3ccsc3n2C)cc1OCC | n | x | x | x | x | x | x | x | x
CCCn1nc([N+](=O)[O-])c(C(C#N)c2nc3ccccc3s2)c(Cl)c1=O (configuration not stated) | 88.2 | n | 111.9 | n | n | n | 46.4 | 82.6 | 46.0
COc1ccccc1C(=O)n1ccc2ccc(-c3ccc4ccn(Cc5ccccc5)c4c3)cc21 | n | x | x | x | x | x | x | x | x
Nc1ncc(Br)cc1S(=O)(=O)Nc1cc(C(F)(F)F)cc(C(F)(F)F)c1 | 80.8 | n | 85.1 | n | n | n | 84.6 | 65.0 | 27.0 | DNA CAG DR=n
COc1ccc(Cl)cc1NC(=O)c1[nH]c(C)c(C(C)=O)c1C | n | n | n | n | n | n | x | x | x
Cc1nc(NC2CCCC2)c2nnn(Cc3ccccc3)c2n1 | n | x | x | x | x | x | x | x | x
Oc1cccc2ccc(/C=C/c3ccccc3Br)nc12 | n | n | n | n | n | n | x | x | x
CCOc1ccc(NC(=S)Nc2ccc(OC)cc2)cc1 | n | n | n | n | n | n | x | x | x
COc1ccc(OC)c(CN2C(=O)CSCCC2(C)c2nnnn2C2CCCC2)c1 (configuration not stated) | n | x | x | x | x | x | x | x | x
